The text below walks through data of paper PMC9305466 (British Journal of Clinical Pharmacology, 2022).

Series [1] has as its system subjects with rheumatoid arthritis (RA). The experiment in a line: Exposure-safety analysis. The class given is in vivo, human. The following applies: up to week 52; for exposures (AUC0‐24) by presence or absence of the five most frequent TEAEs: nausea, nasopharyngitis, upper respiratory tract infection, headache, hypertension. The procedure, abridged:
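Individual parent and metabolite exposures came from population PK models and were analysed separately for each analyte. Data were pooled from all five studies across all doses. Data collected after rerandomization and a switch of treatment group were excluded. Exposures were compared between subjects with and without each event (serious TEAEs, serious infections). Cmax was also evaluated.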

In a further series the test system is JAK1. The following applies: GS‐829845 vs filgotinib; cited from earlier work.
For series [2] the following is noted: phase 1 studies; cited from earlier work.
For series [3] the following is noted: cited from earlier work; for effect of moderate hepatic impairment on exposure (AUC and C max): compared with matched healthy controls.
For series [4], the system named is subjects with moderately to severely active rheumatoid arthritis (RA). Briefly: Exposure-efficacy analysis. The following applies: week 12; filgotinib 100 mg group. The class given is in vivo, human. The procedure, abridged:
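Individual exposures came from population PK models (nonlinear mixed-effects), built separately for parent and active metabolite. Parent and metabolite exposures were combined as AUCeff, weighted by relative JAK1 inhibition potency. Data were pooled from 3 phase 3 and 2 phase 2 studies: dosed subjects with ≥1 PopPK parameter, plus placebo at week 12. Binary response was fit by nonlinear logistic (Emax on logit) regression, with Clopper-Pearson binomial CIs.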

The test system of series [5] is JAK1‐related interleukin‐6 (IL‐6)‐induced phosphorylated signal transducer and activator of transcription 1 (pSTAT1). The following applies: cited from earlier work.

As to `Nc1nc2cccc(-c3ccc(CN4CCS(=O)(=O)CC4)cc3)n2n1` [GS‐829845], in series [1], the “exposures (AUC0‐24) by presence or absence of the five most frequent TEAEs” value is “similar”; the “serious TEAEs and serious infections against exposures” value is “no exposure‐driven patterns were present”. For the same compound, in the series on JAK1, the “potency relative to the parent (JAK1 preferential inhibitor), fold less potent” value is recorded as “approximately 10 fold”. Besides, the “half‐life” value in series [2] is on record as “approximately 19 hours”. Besides, in series [3], the “exposure in elderly subjects (≥75 years) compared with younger subjects” value is listed as 1.33 fold; the “exposure in subjects with severe renal impairment (RI), fold higher” value is 2.74 fold; the “effect of moderate hepatic impairment on exposure (AUC and C max)” value is listed as “no clinically relevant effect”.
For `O=C(Nc1nc2cccc(-c3ccc(CN4CCS(=O)(=O)CC4)cc3)n2n1)C1CC1` [filgotinib], the ACR20 response rate result in series [4] is on record as “approximately 70%”. In series [1], the “exposures (AUC0‐24) by presence or absence of the five most frequent TEAEs” value was “similar”; the “serious TEAEs and serious infections against exposures” value is “no exposure‐driven patterns were present”. Also, the “half‐life” value in series [2] is about 7 h. Also, in series [5] (plateaued at or above 200 mg total daily dose), the “maximum inhibition of pSTAT1” value was ~ 78%. Besides, the “intermediate inhibition of pSTAT1” value in series [5] (total daily dose of 100 mg) is ~ 47%. Moreover, in series [3], the “exposure in elderly subjects (≥75 years) compared with younger subjects” value is recorded as 1.45 fold; the “exposure in subjects with severe renal impairment (RI), fold higher” value is on record as 1.54 fold; the “effect of moderate hepatic impairment on exposure (AUC and C max)” value is on record as “no clinically relevant effect”.
